This is an account of results in PMC11831629 (The Journal of International Medical Research, 2025).

For series [1] the following is noted: multicenter study; cited from earlier work.
Series [2] is classed as in vivo, human. The method in brief: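 Elderly ICU patients without prior renal failure, AKI, RRT or ECMO received iv test compound for more than 3 days. AKI was a creatinine rise of more than 50% from baseline. Trough and peak plasma levels were measured by HPLC-MS/MS after at least six doses. AUCss,24h and Css,avg were derived with first-order elimination equations. ROC analysis gave sensitivity and specificity for AKI prediction.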

Where [3] appears, read: ROC curve analysis, critically ill elderly patients, 28 AKI vs 30 non-AKI.

Each structure is given as a SMILES string. Bridge positions count the residues as written; N and C are the ends. Square brackets hold non-standard residues; d marks the D form. Peptide text beside a SMILES is read from it. * marks the point of attachment. X1 = CC[C@H](C)CCCCC(=O)*; Dab = NCC[C@H](N)C(=O)O

As for `CC[C@H](C)CCCCC(=O)N[C@@H](CCN)C(=O)N[C@H](C(=O)N[C@@H](CCN)C(=O)N[C@H]1CCNC(=O)[C@H]([C@@H](C)O)NC(=O)[C@H](CCN)NC(=O)[C@H](CCN)NC(=O)[C@H](CC(C)C)NC(=O)[C@@H](Cc2ccccc2)NC(=O)[C@H](CCN)NC1=O)[C@@H](C)O` [polymyxin B] (X1-[Dab]T[Dab][Dab][Dab][dF]L[Dab][Dab]T; lactam 4-C), in series [1], the “mortality rate of patients with PB-associated AKI higher than that of patients without AKI” value is 17%. Besides, the “area under the ROC curve of Css,avg for prediction of PB-AKI” value in series [2] (95% CI 0.579-0.847) is recorded as 0.713. Besides, the “area under the ROC curve of Cmin for prediction of PB-AKI” value in series [2] (95% CI 0.661-0.910) was 0.786. Besides, in series [2] (setting [3]), the “cutoff value for Cmin for predicting AKI” value was 2940 ng/mL and the “cutoff value for Css,avg for predicting AKI” value was 4140 ng/mL. Moreover, in series [2] (cutoff 2.94 mg/L), the “sensitivity of Cmin cutoff for prediction of PB-AKI” value was 78.57% and the “specificity of Cmin cutoff for prediction of PB-AKI” value is on record as 80.00%. Also, in series [2] (cutoff 4.14 mg/L), the “sensitivity of Css,avg cutoff for prediction of PB-AKI” value was 82.14 and the “specificity of Css,avg cutoff for prediction of PB-AKI” value is on record as 53.33%.
